Experiments:
[1] = Half life in pH 2 solution at 10^-3 M by HPLC analysis; assay type: physicochemical
[2] = Half life in pH 7.4 Tris HCl buffer containing KCl at 10^-3 M by HPLC analysis; assay type: physicochemical
[3] = Half life in RPMI 1640 culture medium at 10^-3 M by HPLC analysis; assay type: physicochemical
[4] = Half life in human serum at 10^-3 M by HPLC analysis; assay type: ADME, cell-free
[5] = Half life in human gastric juice; assay type: ADME, tissue-based
[6] = Stability in pH 7.4 phosphate buffered saline assessed as lipid adsorption on glass surface using pyrex glassware measured up to 1440 mins by LC-MS analysis; assay type: physicochemical; settings: buffer, pH 7.4, 24 h
[7] = Stability in pH 7.4 phosphate buffered saline assessed as lipid adsorption on glass surface using silanized glassware measured up to 1440 mins by LC-MS analysis; assay type: physicochemical; settings: buffer, pH 7.4, 24 h
[8] = Stability in pH 7.4 phosphate buffered saline assessed as lipid adsorption on glass surface using kimax glassware measured up to 1440 mins by LC-MS analysis; assay type: physicochemical; settings: buffer, pH 7.4, 24 h
[9] = tested on: Human immunodeficiency virus 1; test: Antiviral activity against HIV1 infected in human PBMC assessed as inhibition of viral replication by measuring reverse transcriptase activity in cell supernatant preincubated with cells followed by viral infection measured after 7 days by radioactive incorporation polymerization assay; assay type: functional, organism-based
Outline: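 HIV-infected PBMCs; antiviral activity read as reverse transcriptase in cell supernatants; EC50 is the concentration in μM that inhibits HIV-1 by 50%.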

[10] = (§1) Cytotoxicity against human PBMC assessed as reduction in cell viability by XTT assay; assay type: cell-based
Outline: (§2)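 CC50 is the concentration in μM that reduces viability of uninfected PBMCs by 50%.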

[11] = Therapeutic index, ratio of CC50 for human PBMC to EC50 for HIV1 infected in human PBMC; assay type: toxicity; settings: read-out: Ratio CC50/EC50
Outline: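 TI is the ratio of PBMC CC50 (uninfected cells, 50% viability loss) to EC50 for 50% inhibition of HIV-1, both in μM; HIV-1 activity measured as reverse transcriptase in supernatants of infected PBMCs.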

Hepatitis B virus = test: Antiviral activity against HBV infected in human HepG2.2.15 cells assessed as inhibition of viral DNA in cell supernatant incubated for 3 days in presence of 10% FBS followed by compound treatment in absence of 10% FBS for 3 days by qRT-PCR method; assay type: functional, organism-based; settings: HepG2.2.15, 72 h
Outline: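 HBV assay in HepG2.2.15 cells; viral DNA quantified by qPCR after 6 days of incubation.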

[12] = (§3) Cytotoxicity against human HepG2.2.15 cells assessed as reduction in cell viability after 6 days by XTT assay; assay type: cell-based, HepG2 2.2.15; settings: HepG2.2.15 cells
[13] = Therapeutic index, ratio of CC50 for human HepG2.2.15 cells to EC50 for HBV infected in human HepG2.2.15 cells; assay type: toxicity, cell-based; settings: read-out: Ratio CC50/EC50
[14] = Oral bioavailability in mouse; assay type: ADME, organism-based; settings: in vivo
PBMC = test: as §1; assay type: cell-based; outline: as §2
HepG2 2.2.15 = test: as §3; assay type: cell-based; settings: hepg2 2.2.15, 144 h
[15] = Half life in human plasma at 2 mg by LC-MS analysis; assay type: ADME, cell-free
Outline: (§4)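 Compound incubated in human serum, PBS (pH 7.4), DMEM, or carbonate/bicarbonate buffer (pH 9). Aliquots were taken at several time points over 2 h, with a final sample at 24 h, and analysed by LC-MS to follow decomposition. Half-life was derived from loss of parent over time.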

[16] = Half life in pH 7.4 phosphate buffered saline at 2 mg by LC-MS analysis; assay type: physicochemical; outline: as §4
[17] = Therapeutic index, ratio of CC90 for human PBMC to EC90 for HIV1 infected in human PBMC; assay type: toxicity; settings: read-out: TI
Outline: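 HIV-1-infected human PBMCs; antiviral effect read as reverse transcriptase activity in culture supernatants. Toxicity measured as loss of viability in uninfected PBMCs. Index calculated as the cytotoxic concentration divided by the effective concentration at the 90% level (CC90/EC90).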

[18] = Half life in pH 7.4 phosphate buffered saline at 2 mg using kimax glassware by LC-MS analysis; assay type: physicochemical; outline: as §4
[19] = Half life in pH 9 Sodium carbonate/bicarbonate buffer at 2 mg using kimax glassware by LC-MS analysis; assay type: physicochemical; outline: as §4
[20] = Half life in DMEM at 2 mg using kimax glassware by LC-MS analysis; assay type: physicochemical; outline: as §4
[21] = Stability in pH 9 Sodium carbonate/bicarbonate buffer at 2 mg by LC-MS analysis; assay type: physicochemical; settings: in vitro; outline: as §4
[22] = Stability in DMEM at 2 mg by LC-MS analysis; assay type: physicochemical; settings: in vitro; outline: as §4

| SMILES | EC50 (Hepatitis B virus) [µM] | EC50 [9] [µM] | CC50 [10] [µM] | selectivity ratio [11] | CC50 at 144 h [12] [µM] | selectivity ratio [13] | CC50 (PBMC) [µM] | other results |
| --- | --- | --- | --- | --- | --- | --- | --- | --- |
| Nc1ncnc2c1ncn2CCOCP(=O)(OCCSSCCO)OCCSSCCO |  |  |  |  |  |  |  | half-life at 1000 µM [1]: > 24 h; half-life at 1000 µM [2]: > 24 h; half-life at 1000 µM [3]: > 24 h; half-life at 1000 µM [4]: < 4.98 min; half-life [5]: > 24 h |
| CCCCCCCCCCCCCCCCOCCCOC[C@H]1O[C@@H](n2ccc(=O)[nH]c2=O)[C@H](F)[C@@H]1O |  |  |  |  |  |  |  | Stability [6]: Unstable; Stability [7]: Unstable; Stability [8]: Stable |
| CCCCCCCCCCCCCCCCSSCCOP(=O)(CO[C@H](C)Cn1cnc2c(N)ncnc21)OCCCCCCCC (stereo not given in full) |  | 0.911 | > 50 | > 50 |  |  |  |  |
| C[C@H](Cn1cnc2c(N)ncnc21)OCP(=O)(O)O [TENOFOVIR ANHYDROUS] |  | 0.319 |  | > 300 |  |  | > 100 | bioavailability [14]: 2% |
| C[C@H](Cn1cnc2c(N)ncnc21)OCP(=O)(O)OCCSSCCO | 11.6 | 1.61 |  | > 62.1 |  | > 8.6 | > 100 | CC50 (HepG2 2.2.15): > 100 µM; t1/2 [15]: < 0.567 h; half-life [16]: 3.5 h |
| CCCCCCCCCCCCCCCCSSCCOP(=O)(CO[C@H](C)Cn1cnc2c(N)ncnc21)OCC(C)(C)C (mixture of isomers) |  | 0.14 |  | > 700 |  |  | > 100 |  |
| CCCCCCCCCCCCCCCCSSCCOP(=O)(CO[C@H](C)Cn1cnc2c(N)ncnc21)Nc1ccccc1 (stereo not given in full) |  | 0.005 |  | 7000 |  |  | 34.2 |  |
| CCCCCCCCCCCCCCCCSSCCOP(=O)(CO[C@H](C)Cn1cnc2c(N)ncnc21)OCCC (stereo not given in full) |  | 0.216 |  | 49 |  |  | 10.6 |  |
| CCCCCCCCCCCCCCCCSSCCOP(=O)(O)CO[C@H](C)Cn1cnc2c(N)ncnc21.N | 0.02 | 0.00065 |  | 22000 |  | 1200 to 1250 | 14.3 | CC50 (HepG2 2.2.15): > 25 µM; selectivity ratio [17]: 11000; t1/2 [15]: > 24 h; half-life [16]: < 0.333 h; half-life [18]: < 2 h; half-life [19]: < 2 h; half-life [20]: < 2 h; Stability [21]: Unstable; Stability [22]: Unstable |

The next lines start with results.

| EC50 (Hepatitis B virus) [µM] | SMILES | EC50 [9] [µM] | CC50 [10] [µM] | selectivity ratio [11] | CC50 at 144 h [12] [µM] | selectivity ratio [13] | CC50 (PBMC) [µM] | other results |
| --- | --- | --- | --- | --- | --- | --- | --- | --- |
| > 100 | CCCCCCCCCCCCCCSSCCOP(=O)(CO[C@H](C)Cn1cnc2c(N)ncnc21)OCCSSCCCCCCCCCCCCCC | 0.189 | > 100 | > 529 | > 100 | > 1 |  |  |
| > 25 | CCCCCCCCCCCCCCCCSSCCOP(=O)(CO[C@H](C)Cn1cnc2c(N)ncnc21)OCCSSCCCCCCCCCCCCCCCC | 6.32 | > 25 | 4 | > 25 | > 1 |  |  |
| > 100 | CCCCCCCCCCCCSSCCOP(=O)(CO[C@H](C)Cn1cnc2c(N)ncnc21)OCCSSCCCCCCCCCCCC | 1.18 | > 100 | > 85 | > 100 | > 1 |  |  |
| > 100 | CCCCCCCCCCSSCCOP(=O)(CO[C@H](C)Cn1cnc2c(N)ncnc21)OCCSSCCCCCCCCCC | 0.349 | > 100 | > 287 | > 100 | > 1 |  |  |

Source: ChEMBL document CHEMBL4477226, “Reduction Sensitive Lipid Conjugates of Tenofovir: Synthesis, Stability, and Antiviral Activity” (J Med Chem, 2016)
